Experimental data taken from the array DNA melting data of Ke et al. (doi:10.1101/2024.01.08.574731).

Assays:
[1] = melting temperature; fluorescence melt of hairpins on a sequencing array, two-state fit, raised by 9.35 °C to match UV melts; conditions: sodium 0.088 M
In short: (§1)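 Cy3 fluorescence of library hairpins on a sequenced MiSeq flow cell, with annealed Cy3 and quencher oligos, was imaged in 50 mM Na-HEPES pH 8.0, 25 mM NaCl in 2.5 °C steps up to 60 °C. Signals were normalised to pre-quench Cy3 and to control variants. Melting temperature and folding enthalpy came from bootstrapped two-state fits, inverse-variance combined over four replicates. Fitted temperatures were raised by 9.35 °C to match UV melts.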

[2] = folding enthalpy; higher = less favourable; fluorescence melt of hairpins on a sequencing array, two-state fit; conditions: sodium 0.088 M
In short: as §1

## GAGACCCGAAAGGGCCTC (((.(((....))).)))
[1]
  Tm: 58.5 °C
[2]
  folding enthalpy: -28.8 kcal/mol

## GCTAGCGAAAGCTACAGC ((((((....)))..)))
[1]
  Tm: 39.6 °C
[2]
  folding enthalpy: -15.5 kcal/mol

## GATCACAAATGTGATC ((((((....))))))
[1]
  Tm: 55.5 °C
[2]
  folding enthalpy: -33.4 kcal/mol

## GCACGTGGAAACACACGC ((..(((....)))..))
[1]
  Tm: 37.8 °C
[2]
  folding enthalpy: -21.3 kcal/mol

## GATCTACTCCTAGATC ((((((....))))))
[1]
  Tm: 39.5 °C
[2]
  folding enthalpy: -33 kcal/mol

## GCTCTCACGAAAGTGAGC (((..(((....))))))
[1]
  Tm: 35.8 °C
[2]
  folding enthalpy: -7.6 kcal/mol

## GGACGCGAAAGCGCTTCC ((((((....)))..)))
[1]
  Tm: 47.5 °C
[2]
  folding enthalpy: -13.2 kcal/mol

## GGGAATGGAAACGTTTCC ((.((.(....).)).))
[1]
  Tm: 34.3 °C
[2]
  folding enthalpy: -15.3 kcal/mol

## GCTCATACGAAAGTAAGC (((..(((....))))))
[1]
  Tm: 28 °C
[2]
  folding enthalpy: -9.13 kcal/mol

## GCGAGTGGAAACGCTCGC (((((.(....).)))))
[1]
  Tm: 64 °C
[2]
  folding enthalpy: -46 kcal/mol

## GCGATGCTCGC ((((...))))
[1]
  Tm: 54.9 °C
[2]
  folding enthalpy: -14.1 kcal/mol

## GATCTCGAGGGAGATC ((((((....))))))
[1]
  Tm: 51.7 °C
[2]
  folding enthalpy: -19.9 kcal/mol

## GCATTTCGAAAGAACTGC (((.(((....))).)))
[1]
  Tm: 43 °C
[2]
  folding enthalpy: -32.1 kcal/mol

## GATCAAGGAAACTTGGTC ((.((((....)))).))
[1]
  Tm: 41.5 °C
[2]
  folding enthalpy: -30.5 kcal/mol

## GGCTTCGAAAGAAACGCC ((((((....)))..)))
[1]
  Tm: 43.8 °C
[2]
  folding enthalpy: -26.1 kcal/mol

## GCTTGCGAAAGCATTAGC ((((((....)))..)))
[1]
  Tm: 42 °C
[2]
  folding enthalpy: -15.2 kcal/mol

## GAGGACGAAAGTCATCTC ((((((....)))..)))
[1]
  Tm: 51.8 °C
[2]
  folding enthalpy: -19.1 kcal/mol

## GAGTACGAAAGTATACTC ((((((....)))..)))
[1]
  Tm: 34.4 °C
[2]
  folding enthalpy: -19.7 kcal/mol

## GGCTCCGGAAACGGGGTC (.(.(((....))).).)
[1]
  Tm: 49 °C
[2]
  folding enthalpy: -25.1 kcal/mol

## GATGTTACGAAAGTAATC (((..(((....))))))
[1]
  Tm: 26.9 °C
[2]
  folding enthalpy: -13.5 kcal/mol

## GGTCACGAAAGTGCGACC ((((((....)))..)))
[1]
  Tm: 40.8 °C
[2]
  folding enthalpy: -17.7 kcal/mol

## GCACGGCGAAAGCATTGC (((..((....))..)))
[1]
  Tm: 39.9 °C
[2]
  folding enthalpy: -16.6 kcal/mol

## GGCACCGCGAAAGCGGCC (((..(((....))))))
[1]
  Tm: 40 °C
[2]
  folding enthalpy: -8.53 kcal/mol

## GCTTGGAAACAAGC (((((....)))))
[1]
  Tm: 53.7 °C
[2]
  folding enthalpy: -31 kcal/mol

## GAGGTCGGAAACGACCCC (.(((((....))))).)
[1]
  Tm: 48.3 °C
[2]
  folding enthalpy: -9.23 kcal/mol

## GGATCTGGAAACGGATCC (((((.(....).)))))
[1]
  Tm: 51.6 °C
[2]
  folding enthalpy: -38.4 kcal/mol

## GCACCCGAAAGGGCCTGC ((((((....)))..)))
[1]
  Tm: 34.5 °C
[2]
  folding enthalpy: -13.4 kcal/mol

## GATCATGGGAATGATC ((((((....))))))
[1]
  Tm: 51.8 °C
[2]
  folding enthalpy: -36.8 kcal/mol

## GGAACCGGAAACGGTCCC ((.((((....)))).))
[1]
  Tm: 52.9 °C
[2]
  folding enthalpy: -19.7 kcal/mol

## GATCTTCTTTAAGATC ((((((....))))))
[1]
  Tm: 43.3 °C
[2]
  folding enthalpy: -38 kcal/mol

## GGTCAGAAATGACC (((((....)))))
[1]
  Tm: 53.6 °C
[2]
  folding enthalpy: -28.2 kcal/mol

## GTATAGGGAAACCTATAC (((((((....)))))))
[1]
  Tm: 50.1 °C
[2]
  folding enthalpy: -41 kcal/mol

## GTTAGCGGAAACACTAAC (((((.(....).)))))
[1]
  Tm: 36.6 °C
[2]
  folding enthalpy: -30.3 kcal/mol

## GTTAGCGAAAGCTCAAC ((((((....))).)))
[1]
  Tm: 32.7 °C
[2]
  folding enthalpy: -11.8 kcal/mol

## GAAAGTGGAAACACTTTC (((((((....)))))))
[1]
  Tm: 56.8 °C
[2]
  folding enthalpy: -36.1 kcal/mol

## GCTCGCGAAAGCGAAGC ((((((....))).)))
[1]
  Tm: 65.3 °C
[2]
  folding enthalpy: -17.6 kcal/mol

## GGGTGGGGAAACCTACCC ((((.((....)).))))
[1]
  Tm: 54.5 °C
[2]
  folding enthalpy: -41.4 kcal/mol

## GAGACGGGAAACCGTCTC (((((((....)))))))
[1]
  Tm: 69 °C
[2]
  folding enthalpy: -28 kcal/mol

## GAATGCCGAAAGGCCTTC (((.(((....))).)))
[1]
  Tm: 41.3 °C
[2]
  folding enthalpy: -17 kcal/mol

## TGATCGAAAGATCA (((((....)))))
[1]
  Tm: 51.3 °C
[2]
  folding enthalpy: -21 kcal/mol

## GCGAGTGTTCGC ((((....))))
[1]
  Tm: 49 °C
[2]
  folding enthalpy: -14.4 kcal/mol

## GTGCTGGGAAACCAGTAC ((.((((....)))).))
[1]
  Tm: 51.7 °C
[2]
  folding enthalpy: -39.6 kcal/mol

## GGCGCAGGAAACTGCACC ((.((((....)))).))
[1]
  Tm: 54.4 °C
[2]
  folding enthalpy: -29.9 kcal/mol

## GATCCTCAGAAGGATC ((((((....))))))
[1]
  Tm: 51 °C
[2]
  folding enthalpy: -35.3 kcal/mol

## GCCGCTCCGAAAGGAGGC (((..(((....))))))
[1]
  Tm: 55.4 °C
[2]
  folding enthalpy: -9.81 kcal/mol

## GCCAAGCGAAAGCAGGGC (((..((....))..)))
[1]
  Tm: 60.4 °C
[2]
  folding enthalpy: -26.4 kcal/mol
